Results published in ChEMBL document CHEMBL1148922, “Triterpenoids from Brazilian Ilex species and their in vitro antitrypanosomal activity” (J Nat Prod, 2004).

How the values were obtained:
Trypanosoma cruzi = assay: Antitrypanosomal activity against Trypanosoma cruzi Tulahuen CL2 by microdilution method; assay type: functional, organism-based
How it was run: (§1)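 In vitro test run by the WHO procedure, using serial microdilution in a 96-well microtiter integrated system.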

Trypanosoma brucei = assay: Antitrypanosomal activity against Trypanosoma brucei S427 by microdilution method; assay type: functional, organism-based; how it was run: as §1

SMILES	IC50 (Trypanosoma cruzi)	IC50 (Trypanosoma brucei)
CC1(C)CC[C@]2(C(=O)O[C@@H]3O[C@H](CO)[C@@H](O)[C@H](O)[C@H]3O)CC[C@]3(C)C(=CC[C@@H]4[C@@]5(C)CC[C@H](O[C@@H]6O[C@H](CO)[C@H](O)[C@H](O)[C@H]6O[C@@H]6O[C@H](CO)[C@@H](O)[C@H](O)[C@H]6O)C(C)(C)[C@@H]5CC[C@]43C)[C@@H]2C1	> 32 µM	> 32 µM
C[C@H]1CC[C@]2(C(=O)O)CC[C@]3(C)C(=CC[C@@H]4[C@@]5(C)CC[C@H](O[C@@H]6OC[C@H](O)[C@H](O)[C@H]6O)C(CO)(CO)[C@@H]5CC[C@]43C)[C@@H]2[C@]1(C)O [BREVICUSPISAPONIN 2]	> 32 µM	16 µM
C[C@@H]1CC[C@]2(C(=O)O[C@@H]3O[C@H](CO)[C@@H](O)[C@H](O)[C@H]3O)CC[C@]3(C)C(=CC[C@@H]4[C@@]5(C)CC[C@H](O[C@@H]6OC[C@H](O)[C@H](O[C@@H]7O[C@H](CO)[C@@H](O)[C@H](O)[C@H]7O)[C@H]6O)C(C)(C)[C@@H]5CC[C@]43C)[C@@H]2[C@]1(C)O [ILEKUDINOSIDE E]	> 32 µM	> 32 µM
C[C@H]1CC[C@]2(C(=O)O)CC[C@]3(C)C(=CC[C@@H]4[C@@]5(C)CC[C@H](O[C@@H]6OC[C@H](O)[C@H](O)[C@H]6O)[C@](C)(CO)[C@@H]5CC[C@]43C)[C@@H]2[C@]1(C)O [BREVICUSPISAPONIN 1]	> 32 µM	> 32 µM
C[C@@H]1CC[C@]2(C(=O)O[C@@H]3O[C@H](CO)[C@@H](O)[C@H](O)[C@H]3O)CC[C@]3(C)C(=CC[C@@H]4[C@@]5(C)CC[C@H](O)[C@@](C)(CO)[C@@H]5CC[C@]43C)[C@@H]2[C@]1(C)O [PEDUNCULOSIDE]	> 32 µM	> 32 µM
CC(=O)O[C@H]1CC[C@]2(C)[C@H]3CC=C4[C@@H]5[C@@H](C)[C@H](C)CC[C@]5(C(=O)O)CC[C@@]4(C)[C@]3(C)CC[C@H]2C1(C)C [O-ACETYLURSOLIC ACID]	> 32 µM	17 µM
CC(=O)OC[C@H]1O[C@@H](OC(=O)[C@]23CC[C@@H](C)[C@@](C)(OC(C)=O)[C@H]2C2=CC[C@@H]4[C@@]5(C)CC[C@H](O[C@@H]6OC[C@H](OC(C)=O)[C@H](O[C@@H]7O[C@H](COC(C)=O)[C@@H](OC(C)=O)[C@H](OC(C)=O)[C@H]7OC(C)=O)[C@H]6OC(C)=O)C(C)(C)[C@@H]5CC[C@@]4(C)[C@]2(C)CC3)[C@H](OC(C)=O)[C@@H](OC(C)=O)[C@@H]1OC(C)=O [PERACETYL ILEXOSIDE II]	> 32 µM	> 32 µM
C[C@H]1[C@H](C)CC[C@]2(CO)CC[C@]3(C)C(=CC[C@@H]4[C@@]5(C)CC[C@H](O)C(C)(C)[C@@H]5CC[C@]43C)[C@H]12 [UVAOL]	> 32 µM	> 32 µM
C[C@H]1[C@H](C)CC[C@]2(C(=O)O[C@@H]3O[C@H](CO)[C@@H](O)[C@H](O)[C@H]3O)CC[C@]3(C)C(=CC[C@@H]4[C@@]5(C)CC[C@H](O[C@@H]6OC[C@H](O)[C@H](O[C@@H]7O[C@H](CO)[C@@H](O)[C@H](O)[C@H]7O)[C@H]6O)C(C)(C)[C@@H]5CC[C@]43C)[C@H]12 [MATESAPONIN 1]	> 32 µM	> 32 µM
CC1CS(=O)(=O)CCN1/N=C/c1ccc([N+](=O)[O-])o1 (configuration not stated) [NIFURTIMOX]	0.39 µM	–
C[C@H]1[C@H](C)CC[C@]2(C(=O)O[C@@H]3O[C@H](CO[C@@H]4O[C@H](CO)[C@@H](O)[C@H](O)[C@H]4O)[C@@H](O)[C@H](O)[C@H]3O)CC[C@]3(C)C(=CC[C@@H]4[C@@]5(C)CC[C@H](O[C@@H]6OC[C@H](O)[C@H](O[C@@H]7O[C@H](CO)[C@@H](O)[C@H](O)[C@H]7O)[C@H]6O)C(C)(C)[C@@H]5CC[C@]43C)[C@H]12 [MATESAPONIN 3]	> 32 µM	> 32 µM
C[C@H]1[C@H](C)CC[C@]2(C(=O)O)CC[C@]3(C)C(=CC[C@@H]4[C@@]5(C)CC[C@H](O)C(C)(C)[C@@H]5CC[C@]43C)[C@H]12 [URSOLIC ACID]	4 µM	4 µM
CC1(C)CC[C@]2(C(=O)O)CC[C@]3(C)C(=CC[C@@H]4[C@@]5(C)CC[C@H](O[C@@H]6O[C@H](CO)[C@H](O)[C@H](O)[C@H]6O[C@@H]6O[C@H](CO)[C@@H](O)[C@H](O)[C@H]6O)C(C)(C)[C@@H]5CC[C@]43C)[C@@H]2C1	10 µM	4 µM
C[C@H]1[C@H](C)CC[C@]2(C(=O)O[C@@H]3O[C@H](CO[C@@H]4O[C@H](CO)[C@@H](O)[C@H](O)[C@H]4O)[C@@H](O)[C@H](O)[C@H]3O)CC[C@]3(C)C(=CC[C@@H]4[C@@]5(C)CC[C@H](O[C@@H]6OC[C@H](O)[C@H](O[C@@H]7O[C@H](CO)[C@@H](O)[C@H](O)[C@H]7O)[C@H]6O[C@@H]6O[C@@H](C)[C@H](O)[C@@H](O)[C@H]6O)C(C)(C)[C@@H]5CC[C@]43C)[C@H]12 [MATESAPONIN 4]	> 32 µM	> 32 µM
